Laboratory results as given in ChEMBL document CHEMBL1132564, “Antitumor benzothiazoles. 7. Synthesis of 2-(4-acylaminophenyl)benzothiazoles and investigations into the role of acetylation in the antitumor activities of the parent amines” (J Med Chem, 1999).

Key:
[1] = test system: MCF7; experiment: In vitro antitumor activity against MCF-7 carcinoma cell line.; type: functional, cell-based; conditions: Homo sapiens
Method in brief: (§1)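 MTT assay, 7-day format: 250–300 cells/well, adhered 24 h drug-free, then compound 1 pM–100 μM (n = 8), final DMSO <0.25%; RPMI 1640/10% FCS, 37 °C, 5% CO2. MTT added after exposure, 4 h, formazan dissolved in DMSO–glycine (4:1), absorbance 550 nm.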

[2] = test system: NCI; experiment: In vitro antitumor activity against carcinoma cell lines by 2-day assay; type: functional, Homo sapiens
Method in brief: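 NCI panel sulforhodamine B assay: line-specific seeding, 24 h drug-free, then five 10-fold dilutions (top 10^-4 M) for 2 days; growth inhibition from protein-stain optical density change; mean log GI50 across panel.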

[3] = test system: MDA-MB-468; experiment: In vitro antitumor activity against MDA-468 carcinoma cell line.; type: functional, cell-based; conditions: Homo sapiens; method in brief: as §1
[4] = test system: Homo sapiens; experiment: In vitro concentration to reduce colony formation of human tumor xenografts to 30% of the control; type: functional
Method in brief: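 Clonogenic colony-formation assay using cells from 22 human tumor xenografts, tested at 0.1, 1.0 and 10 μg/mL; colony inhibition expressed as T/C, with T/C < 30% scored active; IC70 concentration reported.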

IC50 [1] [nM] | IC50 [3] [nM] | SMILES | Mean log GI50 [2] [M] | Mean IC70 [4] [µg/mL]
> 10000 | > 10000 | CC(=O)Nc1ccc(-c2nc3ccccc3o2)cc1 | -4.27 | –
> 10 | > 100 | CC(=O)Nc1ccc(-c2nc3ccccc3s2)cc1Cl | -4.54 | –
> 100 | > 100 | O=C(Nc1ccc(-c2nc3ccccc3s2)cc1)C(Cl)Cl | – | –
> 10 | > 100 | O=C(CCl)Nc1ccc(-c2nc3ccccc3s2)cc1 | -5.7 | 3.5
> 100 | > 100 | CC(=O)Nc1ccc(-c2nc3ccccc3s2)cc1I | -4.7 | –
> 10 | > 100 | O=C(Nc1ccc(-c2nc3ccccc3s2)cc1)C(F)(F)F | – | –
> 10000 | > 1000 | CC(=O)N(C(C)=O)c1ccc(-c2nc3ccccc3s2)cc1Cl | – | –
